Assay results from ChEMBL document CHEMBL1134286, “Novel erythromycin derivatives with aryl groups tethered to the C-6 position are potent protein synthesis inhibitors and active against multidrug-resistant respiratory pathogens” (J Med Chem, 2001).
Converted amounts (≈) assume the structure as drawn.

Key:
Staphylococcus aureus [1] = experiment: Minimum inhibitory concentration against Staphylococcus aureus A 5177 MLSB-i; type: functional
Summary of the method: (§1)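 MICs were determined by agar dilution following National Committee for Clinical Laboratory Standards recommendations. Values are in µg/mL.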

Staphylococcus aureus [2] = experiment: Minimum inhibitory concentration against Staphylococcus aureus A 5278 MLSB-c; type: functional; summary of the method: as §1
Mus musculus [3] = species on record: Mus musculus; experiment: Mouse protection tests for effective dose against Staphylococcus aureus 10649 ((erythromycin susceptible strain)) infected mice; type: functional
Mus musculus [4] = species on record: Mus musculus; experiment: Mouse protection tests for effective dose against Streptococcus pneumoniae 6303 ((erythromycin susceptible strain)) infected mice; type: functional
[5] = Minimum inhibitory concentration against Streptococcus pyogenes PIU2548 efflux; type: functional; summary of the method: as §1
Staphylococcus aureus [6] = experiment: Minimum inhibitory concentration against Staphylococcus aureus 10649 (erythromycin susceptible strain); type: functional; summary of the method: as §1
Streptococcus pneumoniae [7] = experiment: Minimum inhibitory concentration against Streptococcus pneumoniae 5649 efflux; type: functional; summary of the method: as §1
[8] = Minimum inhibitory concentration against Streptococcus pneumoniae 5737 MLSB; type: functional; summary of the method: as §1
Streptococcus pneumoniae [9] = experiment: Minimum inhibitory concentration against Streptococcus pneumoniae ATCC 6303 Ery-S; type: functional; summary of the method: as §1
Streptococcus pneumoniae [10] = experiment: Minimum inhibitory concentration against Streptococcus pneumoniae 6303 (erythromycin susceptible strain); type: functional; summary of the method: as §1
[11] = Minimum inhibitory concentration against Streptococcus pyogenes 930MLSB; type: functional; summary of the method: as §1
Staphylococcus aureus [12] = experiment: Minimum inhibitory concentration against Staphylococcus aureus ATCC 6538PEry-S; type: functional; details: ATCC 6538P; summary of the method: as §1
[13] = Minimum inhibitory concentration against Streptococcus pyogenes EES 61 Ery-S; type: functional; summary of the method: as §1
[14] = Minimum inhibitory concentration against Haemophilus influenzae DILL Amp-R; type: functional; summary of the method: as §1
Streptococcus pneumoniae [15] = experiment: Cell free inhibiting activity against MLSB-resistant strain Streptococcus pneumoniae 1813 (methylated ribosomes for transcription/translation assay)
Streptococcus pneumoniae [16] = experiment: Cell free inhibiting activity against erythromycin-susceptible strain Streptococcus pneumoniae 5635 (Wild type ribosomes for transcription/translation assay)
Streptococcus pneumoniae [17] = experiment: Cell free inhibiting activity against erythromycin-susceptible strain Streptococcus pneumoniae 5635 (Wild type ribosomes for transcription/translation assay); type: functional
Summary of the method: (§2)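 Cell-free coupled transcription/translation assay using bacterial ribosome S-30 extracts. Wild-type ribosomes were isolated from the erythromycin-susceptible strain S. pneumoniae 5635. Inhibition is reported as IC50 (µM).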

[18] = Minimum inhibitory concentration againstH. influenzae DILL Amp-R; type: functional; details: Haemophilus influenzae
Summary of the method: (§3)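 Whole-cell MIC determined by agar dilution following National Committee for Clinical Laboratory Standards recommendations; values expressed in µg/mL.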

Mus musculus [19] = species on record: Mus musculus; experiment: Effective dose against Streptococcus pneumoniae 6303 (erythromycin susceptible strain); type: functional
Streptococcus pneumoniae [20] = experiment: Cell free inhibiting activity against Streptococcus pneumoniae 1813 (methylated ribosomes for transcription/translation assay); type: functional
Streptococcus pneumoniae [21] = experiment: Cell free inhibiting activity against Streptococcus pneumoniae 5635(Wild type ribosomes for transcription/translation assay); type: functional; summary of the method: as §2
Staphylococcus aureus [22] = experiment: Minimum against Staphylococcus aureus 10649 (erythromycin susceptible strain); type: functional; summary of the method: as §1
Streptococcus pneumoniae [23] = experiment: Minimum against Streptococcus pneumoniae 6303 (erythromycin susceptible strain); type: functional; summary of the method: as §3
Streptococcus pneumoniae [24] = experiment: Cell free inhibiting activity against MLSB-resistant strain Streptococcus pneumoniae 1813 (methylated ribosomes for transcription/translation assay); remark: listed apart in the source

| MIC (Staphylococcus aureus [1]) | MIC (Staphylococcus aureus [2]) | MIC [5] | MIC (Staphylococcus aureus [6]) | MIC (Streptococcus pneumoniae [7]) | MIC [8] | MIC (Streptococcus pneumoniae [9]) | MIC (Streptococcus pneumoniae [10]) | MIC [11] | MIC (Staphylococcus aureus [12]) | MIC [13] | MIC [14] | IC50 (Streptococcus pneumoniae [15]) | IC50 (Streptococcus pneumoniae [16]) | IC50 (Streptococcus pneumoniae [17]) | Structure (SMILES) | ED50 (Mus musculus [3]) | ED50 (Mus musculus [4]) | also measured |
| --- | --- | --- | --- | --- | --- | --- | --- | --- | --- | --- | --- | --- | --- | --- | --- | --- | --- | --- |
| 0.05 µg/mL (≈ 0.0652 µM) | > 100 µg/mL | 0.5 µg/mL (≈ 0.652 µM) | 0.05 µg/mL (≈ 0.0652 µM) | 1 µg/mL (≈ 1.3 µM) | 0.25 µg/mL (≈ 0.326 µM) | 0.015 µg/mL (≈ 0.0196 µM) | 0.015 µg/mL (≈ 0.0196 µM) | 2 µg/mL (≈ 2.61 µM) | 0.05 µg/mL (≈ 0.0652 µM) | 0.03 µg/mL (≈ 0.0391 µM) | 2 µg/mL (≈ 2.61 µM) | 25000 nM | 100 nM | – | CC[C@H]1OC(=O)[C@H](C)C(=O)[C@H](C)[C@@H](O[C@@H]2O[C@H](C)C[C@H](N(C)C)[C@H]2O)[C@](C)(OC/C=C/c2cnc3cccnc3c2)C[C@@H](C)C(=O)[C@H](C)[C@H]2NC(=O)O[C@@]21C | 12.5 mg/kg | 17.3 mg/kg | – |
| 0.05 µg/mL (≈ 0.0648 µM) | > 100 µg/mL | 0.25 µg/mL (≈ 0.324 µM) | 0.05 µg/mL (≈ 0.0648 µM) | 0.25 µg/mL (≈ 0.324 µM) | 0.5 µg/mL (≈ 0.648 µM) | 0.004 µg/mL (≈ 0.00518 µM) | 0.004 µg/mL (≈ 0.00518 µM) | 1 µg/mL (≈ 1.3 µM) | 0.05 µg/mL (≈ 0.0648 µM) | 0.008 µg/mL (≈ 0.0104 µM) | 2 µg/mL (≈ 2.59 µM) | 150000 nM | – | 70 nM | CC[C@H]1OC(=O)[C@H](C)C(=O)[C@H](C)[C@@H](O[C@@H]2O[C@H](C)C[C@H](N(C)C)[C@H]2O)[C@](C)(OC/C=C/c2cnc3ccsc3c2)C[C@@H](C)C(=O)[C@H](C)[C@H]2NC(=O)O[C@@]21C | > 50 mg/kg | – | – |
| 12.5 µg/mL (≈ 16.1 µM) | > 100 µg/mL | 64 µg/mL (≈ 82.7 µM) | – | – | – | – | – | > 128 µg/mL | 0.78 µg/mL (≈ 1.01 µM) | – | – | > 500000 nM | – | 150 nM | C=CCO[C@]1(C)C[C@@H](C)C(=O)[C@H](C)[C@@H](O)[C@](C)(O)[C@@H](CC)OC(=O)[C@H](C)[C@@H](O[C@H]2C[C@@](C)(OC)[C@@H](O)[C@H](C)O2)[C@H](C)[C@H]1O[C@@H]1O[C@H](C)C[C@H](N(C)C)[C@H]1O | – | – | MIC [18]: 32 µg/mL (≈ 41.3 µM) |
| 0.1 µg/mL (≈ 0.13 µM) | > 100 µg/mL | 0.25 µg/mL (≈ 0.326 µM) | 0.1 µg/mL (≈ 0.13 µM) | 0.5 µg/mL (≈ 0.652 µM) | 0.25 µg/mL (≈ 0.326 µM) | 0.015 µg/mL (≈ 0.0196 µM) | 0.015 µg/mL (≈ 0.0196 µM) | 1 µg/mL (≈ 1.3 µM) | 0.1 µg/mL (≈ 0.13 µM) | 0.03 µg/mL (≈ 0.0391 µM) | 2 µg/mL (≈ 2.61 µM) | 40000 nM | 80 nM | – | CC[C@H]1OC(=O)[C@H](C)C(=O)[C@H](C)[C@@H](O[C@@H]2O[C@H](C)C[C@H](N(C)C)[C@H]2O)[C@](C)(OC/C=C/c2ccc3nccnc3c2)C[C@@H](C)C(=O)[C@H](C)[C@H]2NC(=O)O[C@@]21C | < 6.25 mg/kg | 33.1 mg/kg | – |
| – | – | – | 0.78 µg/mL (≈ 1.04 µM) | – | – | – | 0.12 µg/mL (≈ 0.16 µM) | – | – | – | – | – | – | – | CC[C@H]1OC(=O)[C@H](C)[C@@H](O[C@H]2C[C@@](C)(OC)[C@@H](O)[C@H](C)O2)[C@H](C)[C@@H](O[C@@H]2O[C@H](C)C[C@H](N(C)C)[C@H]2O)[C@](C)(O)C[C@@H](C)CN(C)[C@H](C)[C@@H](O)[C@]1(C)O [AZITHROMYCIN] | 24.8 mg/kg | – | ED50 (Mus musculus [19]): 18.8 mg/kg; IC50 (Streptococcus pneumoniae [20]): > 500000 nM; IC50 (Streptococcus pneumoniae [21]): 170 nM |
| – | – | – | – | – | – | – | – | – | – | – | – | – | – | – | CC[C@H]1OC(=O)[C@H](C)[C@@H](O[C@H]2C[C@@](C)(OC)[C@@H](O)[C@H](C)O2)[C@H](C)[C@@H](O[C@@H]2O[C@H](C)C[C@H](N(C)C)[C@H]2O)[C@](C)(OC)C[C@@H](C)C(=O)[C@H](C)[C@@H](O)[C@]1(C)O [CLARITHROMYCIN] | 16.7 mg/kg | 27.9 mg/kg | MIC (Staphylococcus aureus [22]): 0.2 µg/mL (≈ 0.267 µM); IC50 (Streptococcus pneumoniae [20]): > 500000 nM; IC50 (Streptococcus pneumoniae [21]): 90 nM; MIC (Streptococcus pneumoniae [23]): 0.03 µg/mL (≈ 0.0401 µM) |

| Structure (SMILES) | MIC (Staphylococcus aureus [1]) | MIC (Staphylococcus aureus [2]) | MIC [5] | MIC (Staphylococcus aureus [6]) | MIC (Streptococcus pneumoniae [7]) | MIC [8] | MIC (Streptococcus pneumoniae [9]) | MIC (Streptococcus pneumoniae [10]) | MIC [11] | MIC (Staphylococcus aureus [12]) | MIC [13] | MIC [14] | IC50 (Streptococcus pneumoniae [15]) | IC50 (Streptococcus pneumoniae [16]) | IC50 (Streptococcus pneumoniae [17]) | ED50 (Mus musculus [3]) | ED50 (Mus musculus [4]) | also measured |
| --- | --- | --- | --- | --- | --- | --- | --- | --- | --- | --- | --- | --- | --- | --- | --- | --- | --- | --- |
| CC[C@H]1OC(=O)[C@H](C)C(=O)[C@H](C)[C@@H](O[C@@H]2O[C@H](C)C[C@H](N(C)C)[C@H]2O)[C@](C)(OCC=Cc2cnc3ccccc3c2)C[C@@H](C)C(=O)[C@H](C)[C@H]2NC(=O)O[C@@]21C [CETHROMYCIN] | 0.05 µg/mL (≈ 0.0653 µM) | > 100 µg/mL | 0.25 µg/mL (≈ 0.326 µM) | 0.05 µg/mL (≈ 0.0653 µM) | 0.125 µg/mL (≈ 0.163 µM) | 0.25 µg/mL (≈ 0.326 µM) | 0.004 µg/mL (≈ 0.00522 µM) | 0.004 µg/mL (≈ 0.00522 µM) | 1 µg/mL (≈ 1.31 µM) | 0.05 µg/mL (≈ 0.0653 µM) | 0.004 µg/mL (≈ 0.00522 µM) | 2 µg/mL (≈ 2.61 µM) | 28000 nM | 40 nM | – | 9.4 mg/kg | 7.8 mg/kg | – |
| CC[C@H]1OC(=O)[C@H](C)[C@@H](O[C@H]2C[C@@](C)(OC)[C@@H](O)[C@H](C)O2)[C@H](C)[C@@H](O[C@@H]2O[C@H](C)C[C@H](N(C)C)[C@H]2O)[C@](C)(O)C[C@@H](C)C(=O)[C@H](C)[C@@H](O)[C@]1(C)O [ERYTHROMYCIN] | 6.2 µg/mL (≈ 8.45 µM) | > 100 µg/mL | 16 µg/mL (≈ 21.8 µM) | – | 32 µg/mL (≈ 43.6 µM) | > 128 µg/mL | 0.06 µg/mL (≈ 0.0818 µM) | – | > 128 µg/mL | 0.2 µg/mL (≈ 0.273 µM) | 0.06 µg/mL (≈ 0.0818 µM) | – | – | – | 120 nM | – | – | MIC [18]: 8 µg/mL (≈ 10.9 µM); IC50 (Streptococcus pneumoniae [24]): > 500000 nM |
